ChEMBL document CHEMBL1157626, “A concise synthesis of 1,4-dihydro-[1,4]diazepine-5,7-dione, a novel 7-TM receptor ligand core structure with melanocortin receptor agonist activity” (Bioorg Med Chem, 2010)
Calls of active or inactive are those of the source. The rule behind the calls is not given here.

Experiments:
Rattus norvegicus [1] = assay: Anorexigenic activity in lean Sprague-Dawley rat assessed as suppression of peptide YY-induced nocturnal food intake during dark cycle period at 25 mg/kg, po administered 30 mins before peptide YY challenge; assay type: functional, organism-based; parameters: dose 25 mg/kg
Summary of the method: (§1)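 Sated lean Sprague-Dawley rats with third-ventricle cannulae dosed by oral gavage at 10:30 AM. Vehicle was 50% PEG500/25% EtOH/25% water. 0.23 nmol PYY given ICV in sterile saline at 11:00 AM. Intake logged every half hour through the light period and the dark cycle (6 PM–6 AM). N = 5/group.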

Rattus norvegicus [2] = assay: Anorexigenic activity in lean Sprague-Dawley rat assessed as suppression of nocturnal food intake during dark cycle period at 25 mg/kg, po administered prior to onset of nocturnal cycle; assay type: functional
[3] = target: T1, Melanocyte-stimulating hormone receptor (Homo sapiens, UniProt Q01726); assay: Agonist activity at human MC1R expressed in CHO cells after 4 hrs by luciferase reporter gene assay relative to alpha-melanocyte stimulating hormone; assay type: functional, cell-based; parameters: concentration or dose not given beside the values
Summary of the method: (§2)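 CHO-6xCRE-luc+ cells expressing the human receptor, plated at 4000 cells/well in DMEM/F12 with 10% FBS 48 h before assay. Switched to serum-free medium 16 h before compound addition, then incubated 4 h at 37 °C. Luciferase read after 10 min dark adaptation. Activity expressed as % of fold stimulation by 1 × 10^-7 M NDP-aMSH (duplicate control wells).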
Target sequence in this assay (Q01726 whole entry, looked up): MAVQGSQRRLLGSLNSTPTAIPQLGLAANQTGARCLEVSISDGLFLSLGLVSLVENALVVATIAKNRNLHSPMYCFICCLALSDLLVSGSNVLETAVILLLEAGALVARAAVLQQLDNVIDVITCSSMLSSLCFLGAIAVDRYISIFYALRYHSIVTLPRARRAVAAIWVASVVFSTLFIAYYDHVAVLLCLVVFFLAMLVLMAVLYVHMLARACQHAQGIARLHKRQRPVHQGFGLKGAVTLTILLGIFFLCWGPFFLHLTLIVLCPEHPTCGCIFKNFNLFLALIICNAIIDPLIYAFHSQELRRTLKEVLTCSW

[4] = target: T1, Melanocyte-stimulating hormone receptor; assay: Agonist activity at human MC1R expressed in CHO cells after 4 hrs by luciferase reporter gene assay; assay type: functional, cell-based; details: read-out: pEC50 (converted); summary of the method: as §2
Target sequence in this assay (Q01726 whole entry): as the sequence (Q01726 whole entry, looked up) above

Melanocortin receptor 4 [5] = target: T2, Melanocortin receptor 4 (Homo sapiens, UniProt P32245); assay: Agonist activity at human MC4R expressed in CHO cells after 4 hrs by luciferase reporter gene assay; assay type: functional, cell-based; details: read-out: pEC50 (converted); summary of the method: as §2
Rattus norvegicus [6] = assay: Anorexigenic activity in lean Sprague-Dawley rat assessed as suppression of peptide YY-induced food intake during day light cycle period at 25 mg/kg, po administered 30 mins before peptide YY challenge; assay type: functional, organism-based; parameters: dose 25 mg/kg; summary of the method: as §1
[7] = Oral bioavailability in Sprague-Dawley rat at 10 mg/kg; assay type: ADME, organism-based; details: in vivo
Summary of the method: (§3)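 Single oral dose to Sprague Dawley rats, given as a suspension in 50% PEG/25% EtOH/25% H2O. Plasma samples collected over time to build the pharmacokinetic profile.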

[8] = Tmax in Sprague-Dawley rat at 10 mg/kg, po; assay type: ADME, organism-based; parameters: dose 10 mg/kg, route oral; details: in vivo; summary of the method: as §3
[9] = AUC (0 to infinity) in Sprague-Dawley rat at 10 mg/kg, po; assay type: ADME, organism-based; parameters: dose 10 mg/kg, route oral, time infinity; details: plasma; summary of the method: as §3
[10] = Half life in Sprague-Dawley rat at 10 mg/kg, po; assay type: ADME, organism-based; parameters: dose 10 mg/kg, route oral; details: in vivo; summary of the method: as §3
Melanocortin receptor 4 [11] = target: T2, Melanocortin receptor 4; assay: Agonist activity at human MC4R expressed in CHO cells after 4 hrs by luciferase reporter gene assay relative to alpha-melanocyte stimulating hormone; assay type: functional, cell-based; summary of the method: as §2
[12] = Cmax in Sprague-Dawley rat at 10 mg/kg, po; assay type: ADME, organism-based; parameters: dose 10 mg/kg, route oral; details: in vivo; summary of the method: as §3
Rattus norvegicus [13] = assay: Anorexigenic activity in lean Sprague-Dawley rat assessed as suppression of peptide YY-induced food intake during day light cycle period at 5 mg/kg, po administered 30 mins before peptide YY challenge; assay type: functional, organism-based; parameters: dose 5 mg/kg; summary of the method: as §1

T2 sequence (P32245 whole entry): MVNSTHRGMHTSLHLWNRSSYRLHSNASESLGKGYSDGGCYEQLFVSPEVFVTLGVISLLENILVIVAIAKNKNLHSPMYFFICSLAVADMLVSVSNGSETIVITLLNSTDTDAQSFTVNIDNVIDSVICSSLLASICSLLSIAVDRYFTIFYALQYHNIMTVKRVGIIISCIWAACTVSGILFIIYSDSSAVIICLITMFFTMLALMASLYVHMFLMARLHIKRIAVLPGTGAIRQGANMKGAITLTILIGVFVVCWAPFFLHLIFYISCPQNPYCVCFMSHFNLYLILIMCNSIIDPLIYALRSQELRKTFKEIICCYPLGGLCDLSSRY

Activity [3]: 82% | EC50 [4]: 15.8 nM | EC50 (Melanocortin receptor 4 [5]): 339 nM | bioavailability [7]: 6.2% | Tmax [8]: 40.2 min | AUC(0-inf) [9]: 260 ng·h/mL | half-life [10]: 90 min | Activity (Melanocortin receptor 4 [11]): 53 | Cmax [12]: 123 ng/mL
Compound: COc1ccc(N(C(=O)CN2C=CN(c3ccccc3)C(=O)[C@H](Cc3n[nH]c4ccccc34)C2=O)C(C)C)cc1
inhibition (Rattus norvegicus [1]): Active | inhibition in vivo at 25 mg/kg (Rattus norvegicus [2]): 20% | inhibition (Rattus norvegicus [6]): Active | inhibition (Rattus norvegicus [13]): Active
